This note sets out measurements from ChEMBL document CHEMBL1641364, “Synthesis of truncated analogues of the iNKT cell agonist, α-galactosyl ceramide (KRN7000), and their biological evaluation” (Bioorg Med Chem, 2011).

Common to all, as to assay type: cell-based
For assay [1], the target named is T1, Antigen-presenting glycoprotein CD1d (Homo sapiens) (UniProt P15813).
T1 sequence (whole entry): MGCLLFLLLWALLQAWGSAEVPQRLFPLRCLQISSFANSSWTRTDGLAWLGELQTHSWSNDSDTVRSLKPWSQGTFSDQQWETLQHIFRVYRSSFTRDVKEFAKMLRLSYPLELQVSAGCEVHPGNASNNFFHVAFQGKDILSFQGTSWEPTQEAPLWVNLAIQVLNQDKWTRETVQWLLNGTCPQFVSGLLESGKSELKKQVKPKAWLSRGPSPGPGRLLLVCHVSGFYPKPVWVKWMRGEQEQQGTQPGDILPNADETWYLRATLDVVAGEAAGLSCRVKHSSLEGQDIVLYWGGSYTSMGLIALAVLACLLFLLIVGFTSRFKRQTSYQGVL
As to the kind of experiment: Binding affinity to C1R-hCD1d expressed in human B cells assessed as increase in Th1 cytokine release in mouse iNKT cells upto 100 ng/ml after 36 hrs by ELISA.

In assay [2] the target is T1, Antigen-presenting glycoprotein CD1d (Homo sapiens). As to the kind of experiment: Binding affinity to C1R-hCD1d expressed in human B cells assessed as change in IFN-gamma/IL4 ratio in human iNKT cells upto 100 ng/ml after 36 hrs by ELISA. In short, it runs like this: (§1)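 C1R cells expressing human CD1d were pulsed with lipid at a range of concentrations. 5 × 10⁴ pulsed targets were co-cultured with 2 × 10⁴ human iNKT line cells at 37 °C for 36 h. IFN-γ and IL-4 in the harvested supernatants were quantified by ELISA, and IFN-γ/IL-4 and IL-4/IFN-γ ratios were derived from these values.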

Assay [3] has the same target. As to the kind of experiment: Binding affinity to C1R-hCD1d expressed in human B cells assessed as increase in Th2 cytokine release in mouse iNKT cells upto 100 ng/ml after 36 hrs by ELISA.
Assay [4] has the same target. The experiment in a line: Binding affinity to C1R-hCD1d expressed in human B cells assessed as increase in IFN-gamma/IL4 ratio in mouse iNKT cells upto 100 ng/ml after 36 hrs by ELISA. In general terms: ELISA stands for enzyme-linked immunosorbent assay.
For assay [5] the target is unchanged. As to the kind of experiment: Binding affinity to C1R-hCD1d expressed in human B cells assessed as activation of IFN-gamma release in human iNKT cells upto 100 ng/ml after 36 hrs by ELISA. In short, it runs like this:
as §1

Assay [6] has the same target. The experiment in a line: Binding affinity to C1R-hCD1d expressed in human B cells assessed as activation of IL-4 release in human iNKT cells upto 100 ng/ml after 36 hrs by ELISA. The method in brief: as §1

Calls of active or inactive are those of the source. The calls are words filed in the database; no cut-off is given here.

On to `CCCCC/C=C\C/C=C\CCCCCCCCCC(=O)N[C@@H](CO[C@H]1O[C@H](CO)[C@H](O)[C@H](O)[C@H]1O)[C@H](O)[C@H](O)CCCCCCCCCCCCCC`, for which the result in assay [1], in assay [3] and in assay [4] was Active. The outcome in assay [2] was inactive.
`CCCCCCCCCCCCCCCCCCCCCCCCCC(=O)N[C@@H](CO[C@H]1O[C@H](CO)[C@H](O)[C@H](O)[C@H]1O)[C@H](O)[C@H](O)CCCCCCCC`: the result in assay [1], in assay [5], in assay [3], in assay [6] and in assay [4] was Active. Further, in assay [2], the outcome was inactive.
Regarding `CCCCCCCCCCCCCCCCCCCCCCCCCC(=O)N[C@@H](CO[C@H]1O[C@H](CO)[C@H](O)[C@H](O)[C@H]1O)[C@H](O)[C@H](O)CCCCCCCCCCC`, the result in assay [1], in assay [5], in assay [3], in assay [6] and in assay [4] was Active. Moreover, in assay [2], the outcome was inactive.
Regarding `CCCCCCCCCCCCCCCCCCCCCCCCCC(=O)N[C@@H](CO[C@H]1O[C@H](CO)[C@H](O)[C@H](O)[C@H]1O)[C@H](O)[C@H](O)CCCCC`, the outcome in assay [1], in assay [5], in assay [3], in assay [6] and in assay [4] was Active. Moreover, in assay [2], the result was inactive.
As for `CCCCCCCCCCCCCCCCCCCCCCCCCC(=O)N[C@@H](CO[C@H]1O[C@H](CO)[C@H](O)[C@H](O)[C@H]1O)[C@H](O)[C@H](O)CCCCCCCCCCCCCC`, the result in assay [1], in assay [5], in assay [6] and in assay [4] was Active. Further, the result in assay [2] was inactive.
